# From PubChem
# Compounds with a hit are over-represented: about 5.4% of the library has one in this group of screens.
# T cruzi repl: blocks replication of Trypanosoma cruzi; T. cruzi beta-gal in NIH3T3, luminescence, 90 h; inhibition, % (no concentration beside the values); 1.4% of 300,000 active;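 active = mean inhibition across valid replicates above about 55%, limit read from the data; inconclusive = mean below that limit but half or more replicates reach it; inactive = mean below it, under half of replicates reach it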;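 also: signal also drops with host cell toxicity which is not excluded here; 0% = plate median of DMSO wells and 100% = zero luminescence signal; higher percent means less beta-gal luminescence so fewer parasites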
#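 System: mouse NIH/3T3 fibroblasts infected with β-gal-expressing T. cruzi Tulahuen C4 / Input: NIH/3T3 cells, 5,000 per well / Buffer or medium: Low-serum DMEM with 2% FBS / Probe or stimulus: 5000 reporter trypomastigotes per well / Schedule: ≥90 h infection period, 3 h prior cell attachment / Measured by: GalScreen luminescence, 60 min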
# CSC inhib: cancer stem cell inhibition. cancer stem cell-like cells viability, luminescence. inhibition, % at 7.5 µM. 1.1% of 300,000 active. AID 2717; in the data active = inhibition above about 75%; inconclusive = no clear call, values can overlap the other calls; tested in HMLE shEcad cells
# SKKanGAS inh: SKKanGAS growth inhibition; inhibition, % at 7.5 µM; 1.3% of 300,000 active; S. pyogenes SKKanGAS, kanamycin growth, BacTiter-Glo, 6 h;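 active = mean replicate score, as percent of positive control median, at least 50; inconclusive = mean below 50 but one replicate at or above 50; inactive = mean and every replicate below 50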;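 also: strain carries kanamycin resistance gene driven by streptokinase promoter and grows in 40 µg/ml kanamycin; loss of luminescence reflects streptokinase promoter inhibition or plain growth inhibition; 0% = median of DMSO wells and 100% = positive control at its reference dose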
# Mdm2 MdmX PPI: disrupts the human Mdm2-MdmX interaction | O15151+Q00987 | SaOS-2 split-luciferase Mdm2/MdmX complementation, luminescence | 3% of 330,000 active | inhibition, % at 8 µM;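 active = inhibition of at least 50% at 8 µM in the primary screen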
# Target sequence (O15151 whole entry, looked up): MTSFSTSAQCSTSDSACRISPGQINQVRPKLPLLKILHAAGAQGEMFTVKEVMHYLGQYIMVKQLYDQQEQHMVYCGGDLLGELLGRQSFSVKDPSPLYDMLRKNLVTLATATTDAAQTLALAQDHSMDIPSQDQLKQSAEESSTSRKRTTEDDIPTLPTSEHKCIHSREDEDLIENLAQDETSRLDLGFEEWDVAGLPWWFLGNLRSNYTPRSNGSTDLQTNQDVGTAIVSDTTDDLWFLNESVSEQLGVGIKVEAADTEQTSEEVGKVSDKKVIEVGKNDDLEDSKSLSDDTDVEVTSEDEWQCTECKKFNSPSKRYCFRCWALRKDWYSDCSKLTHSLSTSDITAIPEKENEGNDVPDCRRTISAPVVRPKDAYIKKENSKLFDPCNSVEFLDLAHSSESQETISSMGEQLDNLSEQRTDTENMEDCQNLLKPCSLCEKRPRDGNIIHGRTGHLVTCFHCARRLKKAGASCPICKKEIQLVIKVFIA
# Target sequence (Q00987 whole entry, looked up): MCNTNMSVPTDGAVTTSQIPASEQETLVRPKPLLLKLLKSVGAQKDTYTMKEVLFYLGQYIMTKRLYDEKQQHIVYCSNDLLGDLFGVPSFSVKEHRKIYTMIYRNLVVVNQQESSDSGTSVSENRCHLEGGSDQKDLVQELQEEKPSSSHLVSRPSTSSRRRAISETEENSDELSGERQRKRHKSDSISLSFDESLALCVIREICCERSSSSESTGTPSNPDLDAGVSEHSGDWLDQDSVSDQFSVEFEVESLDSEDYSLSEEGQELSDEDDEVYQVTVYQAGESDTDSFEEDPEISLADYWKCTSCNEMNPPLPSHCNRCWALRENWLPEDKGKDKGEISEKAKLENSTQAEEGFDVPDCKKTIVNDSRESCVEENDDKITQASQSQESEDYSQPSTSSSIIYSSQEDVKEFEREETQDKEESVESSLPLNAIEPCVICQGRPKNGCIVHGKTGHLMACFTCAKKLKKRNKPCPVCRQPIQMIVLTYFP
# aSyn 5UTR inh: 5' untranslated region of α-synuclein, MLPCN primary screen. alpha-synuclein 5'UTR reporter, inhibitor activity. inhibition, % (tested at 7.5 µM). 0.82% of 300,000 active; in the data active = inhibition above about 60%; inconclusive = no clear call, values can overlap the other calls;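 also: H4 neuroglioblastoma cells stably carrying SNCA 5'UTR luciferase fusion; 0% = DMSO wells and 100% = positive control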
# Mdm2-MdmX conf: confirmation of human Mdm2/MdmX interaction inhibitors. shares compounds with Mdm2 MdmX PPI. inhibition, % at 8 µM. Mdm2-MdmX binding, luminescent assay. 55% of 10,000 active. AID 489028; in the data active = inhibition above about 40%
# Full FLuc ctr: full-length luciferase inhibition in Mdm2/MdmX counter-screen | inhibition, % at 8 µM | shares compounds with Mdm2 MdmX PPI | SaOS-2 full-length luciferase counterscreen, luminescence | 77% of 6,200 active;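 active = mean inhibition at 8 µM reaching about 37%, which flags the compound as non-specific, limit read from the data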;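 also: p53-null SaOS-2 cells with luciferase driven by a doxycycline-inducible promoter; compound on cells about two nights before reading with doxycycline added after day one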
# Starred values were filed as active, the others as inactive; i = inactive; ? = inconclusive; . = no result given.
SMILES,T cruzi repl,CSC inhib,SKKanGAS inh,Mdm2 MdmX PPI,aSyn 5UTR inh,Mdm2-MdmX conf,Full FLuc ctr
COc1ccc(-n2c(C)cc(C(=O)CCl)c2C)cc1,43,95*,-20,100*,65*,61*,49*
COc1ccc(C(=O)Nc2nc3cc(OC)c(OC)cc3c(=O)[nH]2)cc1,.,3,.,71*,.,-10,.
CCCCOC(=O)Cn1c2ccc(OC)cc2c2nc3ccccc3nc21,-2,0,-5,75*,4,20,.
CC[C@@H](C(=O)[C@@H](C)[C@@H](O)[C@H](C)CCc1ccc(C)c(O)c1C(=O)O)[C@H]1O[C@](CC)([C@H]2CC[C@](O)(CC)[C@H](C)O2)C[C@@H]1C,37,117*,108*,100*,100*,71*,35
Cc1cccc2c1-c1sc(C(=O)Nc3ccccc3N3CCN(C)CC3)cc1CO2,28,102*,10,65*,-40,38,68*
Cc1ccc(NC(=S)N=Nc2c(O)n(C)c3ccc(S(=O)(=O)N4CCOCC4)cc23)cc1C,37,2,10,52*,77*,41*,48*
Cc1nc2ccccc2c(-c2ccccc2)c1CC(=O)O,-7,-5,-2,-2,2,.,.
COc1cccc(/C=C/C(=O)OCC(=O)c2ccc(S(=O)(=O)N3CCCCC3)cc2)c1OC,5,-3,1,13,-5,.,.
Cc1cc(C)c(C(=O)/C=C/c2ccc3c(c2)OCO3)c(=O)[nH]1,-3,-4,11,1,-30,.,.
Cc1c(NC(=O)COc2c(F)c(F)c(F)c(F)c2F)c(=O)n(-c2ccccc2)n1C,-3,-8,2,8,3,.,.
Cc1cc(=O)oc2cc(OCC(=O)Nc3nccs3)ccc12,-6,-11,2,-5,-51,.,.
CCCCCn1c(=O)[nH]c2cc(C(=O)NC3CCN(Cc4ccccc4)CC3)ccc2c1=O,35,1,6,92*,-40,29,.
CCN(Cc1ccccc1)S(=O)(=O)c1ccc(C(=O)N(CCCN(C)C)c2nc3c(C)c(C)ccc3s2)cc1,60*,-3,27,97*,-45,46*,49*
Cc1sc(N/N=C/c2cccnc2)nc1-c1ccccc1,28,18,1,59*,-20,62*,74*
Cc1cccc(C)c1OCC(=O)Nc1cccc(-c2nnc(-c3ccccc3)o2)c1,26,.,44,61*,-91,20,.
CCN(C(=O)CSc1nccc(=O)[nH]1)c1cccc2ccccc12,.,-8,.,-4,.,.,.
COC(=O)c1cc(=O)n(Cc2ccc3c(c2)OCO3)c(=Nc2ccc(F)c(Cl)c2)s1,44,54,0,62*,-66,39,102*
CCOC(=O)Cn1ncc2c3ccccc3n(CC(=O)OCC)c2c1=O,8,-25,-3,12,9,.,.
CC(C(=O)Nc1ccc(S(=O)(=O)N2CCCCC2)cc1)N1CCN(c2ccccn2)CC1 (stereo unspecified),1,-13,5,-16,-20,.,.
O=C(NCCS(=O)(=O)NCc1cccnc1)c1ccccc1,-9,-15,-1,25,-17,.,.
C/C(=N\NC(=S)NCc1ccccc1)c1ccc(Br)cc1,16,19,-4,-11,6,.,.
Cc1cc(C)cc(OC(=O)CS(=O)c2ccc(C(F)(F)F)cc2[N+](=O)[O-])c1 (stereo unspecified),-13,39,11,50*,-29,40*,55*
COC(=O)c1sc(NC(=S)NNC(=O)c2c(Br)c(C)nn2C)c(C(=O)OC)c1C,-9,-6,22,19,-8,.,.
O=c1[nH]c(=O)n(Cc2ccco2)c2c1C(C(F)(F)F)(C(F)(F)F)N=C(c1ccc(F)cc1)N2,-36,31,2,65*,-10,84*,58*
Cc1cc(C(=O)c2ccc(Cl)cc2)c(NC(=O)CCl)s1,15,9,-5,67*,28,6,.
SMILES,T cruzi repl,CSC inhib,SKKanGAS inh,Mdm2 MdmX PPI,aSyn 5UTR inh,Mdm2-MdmX conf,Full FLuc ctr
O=c1c2[nH]c3ccc(F)cc3c2ncn1CCC1=CCCCC1,2,-7,0,-9,-121,.,.
CCOC(=O)c1[nH]c(COC(=O)c2ccccc2NC(=O)c2ccco2)c(C(=O)OCC)c1C,22,2,15,-33,-23,.,.
Cc1cc2nc(/N=C(\N)NC(=O)C(C)C)nc(C)c2cc1C,4,24,53*,56*,29,38,84*
Cc1ccccc1-c1nc(-c2cccnc2)no1,-3,3,-17,-39,-227,.,.
CSc1ccc2c(c1)N(CCC1CCCCN1C)c1ccccc1S2 (stereo unspecified),31,37,11,94*,110*,27,.
CN(Cc1cnn(-c2ccc(F)cc2)c1)Cc1nc(Cc2ccccc2)no1,9,17,5,-1,3,.,.
CC(=O)Nc1ccc(/C(C)=N/Nc2nc(Nc3cccc4ccccc34)nc(N3CCOCC3)n2)cc1,27,-3,21,54*,-28,28,.
CC(c1ccccc1)N(CCC(c1ccccc1)C1CCOC(C)(C)C1)C(=O)c1ccco1 (stereo unspecified),18,42,3,31,23,.,.
Clc1nc(-c2ccccn2)nc2scc(-c3ccccc3)c12,14,0,18,57*,-206,37,.
CCc1ccc(CCC(=O)Nc2ccc(C(=O)O)cc2)o1,1,2,-4,5,-19,.,.
COc1ccc(C)cc1NC(=O)c1ccccc1NS(=O)(=O)c1ccc(Cl)s1,4,?,36,89*,0,79*,32
CNC(C)C#Cc1c(-c2cc(OC)c(OC)c(OC)c2)noc1C (stereo unspecified),19,0,4,28,-39,.,.
CC(C)[C@H](NC(=O)c1ccccc1Cl)C(=O)OCC(=O)N1CCCCC1,.,-2,.,2,.,.,.
Cc1ccc(C(=O)Nc2ncc(C)s2)o1,-23,8,13,-96,-119,.,.
CCCNc1nc(Nc2ccc(C)cc2)nc(N2CCCC2)n1,20,36,33,34,4,.,.
COc1ccc(CN2CCN(C(=O)c3cc(-c4cccnc4)nc4ccc(Cl)cc34)CC2)c(OC)c1OC,-1,13,2,51*,-18,49*,73*
COc1ccc(CNC(=O)COc2ccc(C(=O)c3ccc(F)cc3)cc2)cc1,-42,59,-1,61*,-13,47*,89*
O=S(=O)(c1ccc(N2CCC(c3ccc(Cl)cc3)=N2)cc1)N(CCO)CCO,8,29,4,18,0,.,.
O=C(OCN1C(=O)c2ccccc2C1=O)c1cccc(OC(F)F)c1,-8,-5,-1,-2,-6,.,.
COc1cc(C(=O)N/N=C(\C)c2ccc3c(c2)OCO3)cc(OC)c1OC,2,53,4,50,11,.,.
c1cc2c(cc1C1CCCCC1)c1c3n2CCN=C3CCC1,71*,25,29,53*,5,23,.
C[C@H]1CN([C@@H](C)CO)C(=O)Cc2cc(NC(=O)CCC(F)(F)F)ccc2O[C@H]1CN(C)Cc1ccc(-c2ccccc2)cc1,.,123*,.,55*,.,24,.
CN(Cc1c(C(=O)N2CCCCCCC2)nc2ccc(Cl)cn12)C1CCOC1 (stereo unspecified),-9,-5,1,3,-3,.,.
Cc1cccc(NC(=S)NCCC(c2ccccc2)c2ccccc2)c1,35,39,11,53*,-18,7,.
